The values below come from ChEMBL document CHEMBL4513216, “Probing the Open Global Health Chemical Diversity Library for Multistage-Active Starting Points for Next-Generation Antimalarials” (ACS Infect Dis, 2020).

The nature of the data set: Toxicity liver stage against HepG2, at 10uM. The class given is cell-based. The note with it: human, HepG2-A16-CD81EGFP cells; read-out: INHIBITION
Also on record: test concentration 10 uM, cell line HepG2-A16-CD81EGFP. A digest of the protocol:
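Uninfected HepG2-A16-CD81EGFP cells, 3 × 10^3 per well, 1536-well, plated on prespotted compound at 10 μM final, parasite-free screening media added to match infected plates; puromycin 10 μM positive, DMSO 0.5% negative; run in parallel with 48 h PbLuc assay at 37 °C, 5% CO2; viability by CellTiter-Glo luminescence, normalized to controls.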
On to `CC(CNC(=O)Nc1ccc(C#N)cc1)N1CCc2ccccc21` (stereo unspecified), for which the cytotoxicity at 10 µM is -5.71%.

As to `Cc1ccc(S(=O)(=O)n2ccn(C(=O)CC(C)C)c2=O)cc1`, the cytotoxicity at 10 µM came to 11.2%.

As to `CC(C)C(=O)N1CCN(C(=O)N(C)C)CC2(CC(=O)N(C)C2)C1` (stereo unspecified), the cytotoxicity at 10 µM was -21%.

Take `CC(C)=CCC/C(C)=C\CNCc1ccco1`: the cytotoxicity at 10 µM was -12.6%.

Consider `CCOC(=O)N1CCN(C(=O)c2sc(-c3ccccc3F)nc2C)CC1`, for which the cytotoxicity at 10 µM was 20%.

For `Cc1c(Br)cnn1C(C)C(=O)Nc1nncs1` (stereo unspecified), the cytotoxicity at 10 µM is -4.61%.

Regarding `COc1c(C2SCC(=O)Nc3[nH]ncc32)cc2c(c1OC)OCO2` (stereo unspecified), the cytotoxicity at 10 µM is 0.219%.

In the case of `Cc1ccnc(NC(=O)c2cccc(OCc3nnnn3C)c2)c1`, the cytotoxicity at 10 µM is -0.319%.

Turning to `Cn1cccc1C(=O)NCc1ccnc(C2CCCOC2)n1` (stereo unspecified), the cytotoxicity at 10 µM worked out at 3.41%.

Consider `Cn1cc(CN2CCC(c3cc(CCO)[nH]n3)C2)cn1` (stereo unspecified), for which the cytotoxicity at 10 µM amounted to 3.19%.

On to `CC(C)N1CCC2(CC1)C[C@@H](O)[C@H](c1ccccc1)NC2=O`, for which the cytotoxicity at 10 µM was -16.7%.

For the compound `CN(C)C(=O)c1cn[nH]c1C1(C)CCCN(Cc2ccccn2)C1` (stereo unspecified), the cytotoxicity at 10 µM worked out at 4.68%.

Consider `Cn1nc(C2CCCN2)c2c(C(=O)NC3CC3)cc(C3CC3)nc21` (stereo unspecified), for which the cytotoxicity at 10 µM turned out to be 15.3%.

Consider `O=C(O)c1ccccc1CN1CCC2(Cc3ccccc3CNC2=O)C1` (stereo unspecified), for which the cytotoxicity at 10 µM worked out at 8.21%.

In the case of `CCCC(=O)N1Cc2ccccc2CC2(CCN(C)C2)C1` (stereo unspecified), the cytotoxicity at 10 µM amounted to 2.71%.

`CCNc1ncnc2c1CN(C1CCCNCC1)C(=O)CN2C` (stereo unspecified): the cytotoxicity at 10 µM came to 5.5%.

Consider `COC(=O)c1ccc(N2CCN(C(=O)CC(F)(F)F)C(C)C2)cc1` (stereo unspecified), for which the cytotoxicity at 10 µM came to 4.42%.

In the case of `CC(=O)NCc1ccc(C(=O)N2CCCC(n3cncn3)C2)o1` (stereo unspecified), the cytotoxicity at 10 µM is 17.1%.

Regarding `O=C(O)CCN(Cc1ccc(F)c(F)c1)C(=O)C1CC1`, the cytotoxicity at 10 µM was 1.04%.

Turning to `CC(NC(=O)Nc1nccs1)C(=O)NC1CCCC1` (stereo unspecified), the cytotoxicity at 10 µM came to 1.87%.

As for `Cc1csc(CCCNC(C)CC(=O)Nc2ccc(F)cc2)n1` (stereo unspecified), the cytotoxicity at 10 µM was found to be 1.52%.

On to `O=C(O)c1ccc(CCNC(=O)C2(O)Cc3ccccc3C2)cc1`, for which the cytotoxicity at 10 µM is 3.69%.

Turning to `COc1cccc(CNCCc2cc(F)cc3c2OCOC3)c1`, the cytotoxicity at 10 µM was -23.1%.

For the compound `Cn1ccnc1-c1cn(CCc2nnc(N)s2)nn1`, the cytotoxicity at 10 µM was -4.3%.

Regarding `COC(=O)c1cc(OCC2CCC2)cc(C(=O)NCC(C)(C)O)c1`, the cytotoxicity at 10 µM is 4.01%.

For the compound `CNC(=O)CNCC1(O)CCCN(Cc2ccc(F)c(F)c2)C1=O` (stereo unspecified), the cytotoxicity at 10 µM is -9.88%.

For the compound `CSCC(=O)N[C@H]1CN(Cc2c(C)noc2C)C[C@@H]1C(C)C`, the cytotoxicity at 10 µM is 5.4%.

Turning to `Cc1nc(C(C)NC(=O)c2cn(Cc3ccc(Cl)cc3)nn2)n[nH]1` (stereo unspecified), the cytotoxicity at 10 µM was determined as 10.2%.

Take `O=C(O)c1ccnc(-c2ccnc(N3CCC4(CCO4)CC3)n2)c1`: the cytotoxicity at 10 µM was -10.7%.

Turning to `Cc1nsc(NC(=O)NC2CCCN(C)C2)n1` (stereo unspecified), the cytotoxicity at 10 µM is -17.1%.

On to `CCN1CCC(CC(=O)NC[C@H]2CCc3ccccc3O2)CC1`, for which the cytotoxicity at 10 µM is -28.4%.

As to `Cc1nnc(CNC(=O)[C@@H]2C[C@H](NC(=O)C(C)(C)C)CN2C)[nH]1`, the cytotoxicity at 10 µM is 1.76%.

For the compound `Cc1ccc(C)c(-n2cc(CN3CC[C@@H](O)C3)c(-c3ccccc3)n2)c1`, the cytotoxicity at 10 µM is -6.77%.

On to `COc1ccc(CN2CCN(CC3CC3)[C@@H]3CS(=O)(=O)C[C@@H]32)cc1C`, for which the cytotoxicity at 10 µM is -1.95%.

On to `COCC(=O)N1CCCC(C(=O)N(C)CCCc2cnn(C)c2)C1` (stereo unspecified), for which the cytotoxicity at 10 µM is -137%.

Turning to `CN1CCN(C(=O)C2CN(Cc3cc4ccccc4o3)CCN2)CC1` (stereo unspecified), the cytotoxicity at 10 µM was -8.2%.

For the compound `Cn1ccc2ccc(C(=O)N3CCN(C(=O)N4CCOCC4)CC3)cc21`, the cytotoxicity at 10 µM was -21.1%.

`Cc1noc(C)c1CN1CC2(CCN(C(=O)c3cscn3)CC2)CC1=O`: the cytotoxicity at 10 µM is -8.86%.

On to `COc1ccc(-n2nnc(C(=O)NC(C)C)c2C2CC2)cc1`, for which the cytotoxicity at 10 µM is -14.7%.

With `O=C(Cc1ccsc1)N1CCC(n2nc(-c3ccco3)ccc2=O)CC1`, the cytotoxicity at 10 µM is -8.98%.

Consider `CN1CCN(C2CCN(CCOc3ccccc3)CC2)C1=O`, for which the cytotoxicity at 10 µM is -2.15%.

On to `CCn1cc(CN2CCCN(C(=O)CCN3CCCC3=O)CC2)cn1`, for which the cytotoxicity at 10 µM was determined as 0.428%.

For the compound `Cc1ccsc1CNC(=O)CCc1c(C)nc2cc(O)nn2c1C`, the cytotoxicity at 10 µM was -7.01%.

For the compound `CC1CCN(CCNC(=O)c2scnc2Cl)CC1`, the cytotoxicity at 10 µM was -4.2%.

On to `COc1c(CNC2CCN(c3ccccn3)CC2)c(C(C)C)nn1C`, for which the cytotoxicity at 10 µM is -8.06%.

In the case of `CCCc1nc(C(C)(C)NC(=O)C2CC(=O)N(C3CC3)C2)no1` (stereo unspecified), the cytotoxicity at 10 µM is -4.41%.

Take `CCc1nc(C2CCCN2C(=O)CCc2nc(C(C)(C)C)no2)no1` (stereo unspecified): the cytotoxicity at 10 µM is -0.819%.

`Cc1nccn1C1CCCN(C(=O)COC2CCCC2)C1` (stereo unspecified): the cytotoxicity at 10 µM was -10.5%.

For the compound `Cc1cnn(CC(=O)N2CCC(Nc3ccc(C)nn3)CC2)c1`, the cytotoxicity at 10 µM is -21.2%.

On to `Cc1cc(CN2CCCC(c3cc(C(F)(F)F)[nH]n3)C2)no1` (stereo unspecified), for which the cytotoxicity at 10 µM was -0.674%.

`NC(=O)CN1CCCN(C(=O)Cc2ccc3c(c2)OCCO3)CC1`: the cytotoxicity at 10 µM turned out to be 0.169%.

Take `Cc1cc(NC(=O)NCC2COc3ccccc3C2)no1` (stereo unspecified): the cytotoxicity at 10 µM is -9.47%.

As to `Cc1cn2c(n1)CCC(NC(=O)c1[nH]ncc1Br)C2` (stereo unspecified), the cytotoxicity at 10 µM is -6.49%.

On to `FC(F)(F)COCCN1CCOC(Cn2cccn2)C1` (stereo unspecified), for which the cytotoxicity at 10 µM is -6.1%.

`O=C(O)c1cc(S(=O)(=O)Nc2cc(F)cc(F)c2)cc2c1OCCO2`: the cytotoxicity at 10 µM was -12.6%.

As to `Cc1nc(C)n(CC2CCCN2CC(=O)Nc2cc(C)on2)n1` (stereo unspecified), the cytotoxicity at 10 µM is -2.11%.

Turning to `c1cc(CNCC2CNc3ccnn3C2)cc(OC2CCCCC2)n1` (stereo unspecified), the cytotoxicity at 10 µM is -8.78%.

On to `Cc1cnc2c(S(=O)(=O)NCC3CCS(=O)(=O)C3)cccc2c1` (stereo unspecified), for which the cytotoxicity at 10 µM is -7.52%.

As to `Cc1ccc(C2CCCN2Cc2nc3c(cnn3C)c(=O)[nH]2)cc1C` (stereo unspecified), the cytotoxicity at 10 µM was -0.858%.

`CCN(CC1CCCO1)C(=O)Nc1ccc(F)cc1OC` (stereo unspecified): the cytotoxicity at 10 µM was -8.98%.

For `COCCCN1CCc2cncnc2C1`, the cytotoxicity at 10 µM was -9.68%.

As to `Cc1nc(C)n(C2CCCN(C(=O)c3csc(C(C)C)n3)C2)n1` (stereo unspecified), the cytotoxicity at 10 µM was -1.72%.

Regarding `COc1ccc(CN2CCN(C(C)c3nc(C4CC4)no3)CC2)cc1` (stereo unspecified), the cytotoxicity at 10 µM worked out at 4.31%.

Consider `COc1ccc(CC(=O)N2CCN(c3nccn3C)CC2)cc1`, for which the cytotoxicity at 10 µM is 5.06%.

For the compound `CN(C)CCOCC1CN(C(=O)c2ccnnc2)Cc2ccnn2C1` (stereo unspecified), the cytotoxicity at 10 µM was 7.89%.

Consider `O=C1[C@H]2CN(CC3CC3)C[C@H]2CN1Cc1cccc(F)c1`, for which the cytotoxicity at 10 µM was found to be 5.56%.

Consider `CC(C)C(=O)N1CCCC(c2cc(C(F)F)n3ncnc3n2)C1` (stereo unspecified), for which the cytotoxicity at 10 µM turned out to be 1.18%.

For the compound `O=C(NCCCN1CCOCC1)c1ccn(-c2ccc3ccccn23)n1`, the cytotoxicity at 10 µM is 5.17%.

In the case of `Cn1cc(CCC(=O)N2C[C@@H]3CC[C@H]2CN(Cc2cccnc2)C3)cn1`, the cytotoxicity at 10 µM was -12.4%.

On to `CC(C)Cc1cc(CN2C[C@@H]3CC[C@H]2CN(Cc2cscn2)C3)n[nH]1`, for which the cytotoxicity at 10 µM was -2.03%.

For `Cc1nc[nH]c1CN1C[C@H]2CC[C@@H](C1)N(C(=O)CCn1cncn1)C2`, the cytotoxicity at 10 µM came out at 1.15%.
